Active and inactive are the calls of the source. The rule behind the calls is not given here.
What was measured:
[1] = tested on: Streptococcus pneumoniae; test: Antimicrobial activity against Streptococcus pneumoniae ATCC 49619 assessed as reduction in microbial growth measured after 20 hrs by CLSI based broth microdilution method; type: functional
[2] = tested on: Streptococcus pneumoniae; test: Antimicrobial activity against Streptococcus pneumoniae clinical isolate CUHK-X01 assessed as reduction in microbial growth measured after 20 hrs by CLSI based broth microdilution method; type: functional
[3] = tested on: Staphylococcus saprophyticus; test: Antimicrobial activity against Staphylococcus saprophyticus ATCC 15305 assessed as reduction in microbial growth measured after 20 hrs by CLSI based broth microdilution method; type: functional
[4] = tested on: Streptococcus agalactiae; test: Antimicrobial activity against Streptococcus agalactiae ATCC 12386 assessed as reduction in microbial growth measured after 20 hrs by CLSI based broth microdilution method; type: functional
[5] = tested on: Streptococcus pneumoniae; test: Antimicrobial activity against Streptococcus pneumoniae clinical isolate CUHK-X03 assessed as reduction in microbial growth measured after 20 hrs by CLSI based broth microdilution method; type: functional
[6] = tested on: Escherichia coli; test: Antimicrobial activity against Escherichia coli ATCC 25922 assessed as reduction in microbial growth measured after 20 hrs by CLSI based broth microdilution method; type: functional
How it was run: (§1)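 Broth microdilution per CLSI in cation-adjusted Mueller-Hinton broth. Two-fold serial dilutions from 256 to 0.25 μg/mL, inoculum about 5 × 10⁵ CFU/mL. Read after 20 h at 37 °C. MIC is the lowest concentration with no visible growth. Run in duplicate.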

[7] = tested on: Klebsiella pneumoniae; test: Antimicrobial activity against Klebsiella pneumoniae ATCC 700603 assessed as reduction in microbial growth measured after 20 hrs by CLSI based broth microdilution method; type: functional; how it was run: as §1
[8] = tested on: Enterobacter cloacae; test: Antimicrobial activity against Enterobacter cloacae ATCC 13047 assessed as reduction in microbial growth measured after 20 hrs by CLSI based broth microdilution method; type: functional; how it was run: as §1
[9] = tested on: Acinetobacter baumannii; test: Antimicrobial activity against Acinetobacter baumannii ATCC 19606 assessed as reduction in microbial growth measured after 20 hrs by CLSI based broth microdilution method; type: functional; how it was run: as §1
[10] = tested on: Staphylococcus aureus; test: Antimicrobial activity against Staphylococcus aureus ATCC 29213 assessed as reduction in microbial growth measured after 20 hrs by CLSI based broth microdilution method; type: functional; how it was run: as §1
[11] = tested on: Pseudomonas aeruginosa; test: Antimicrobial activity against Pseudomonas aeruginosa ATCC 27853 assessed as reduction in microbial growth measured after 20 hrs by CLSI based broth microdilution method; type: functional; how it was run: as §1
[12] = tested on: Streptococcus pneumoniae; test: Antimicrobial activity against Streptococcus pneumoniae TCH8431 (HM-145) assessed as reduction in microbial growth measured after 20 hrs by CLSI based broth microdilution method; type: functional
[13] = tested on: Streptococcus pneumoniae; test: Antimicrobial activity against Streptococcus pneumoniae NP112 (NR-19213) assessed as reduction in microbial growth measured after 20 hrs by CLSI based broth microdilution method; type: functional
[14] = tested on: Streptococcus pyogenes; test: Antimicrobial activity against Streptococcus pyogenes ATCC 19615 assessed as reduction in microbial growth measured after 20 hrs by CLSI based broth microdilution method; type: functional
[15] = tested on: Streptococcus pneumoniae; test: Antimicrobial activity against Streptococcus pneumoniae clinical isolate CUHK-X02 assessed as reduction in microbial growth measured after 20 hrs by CLSI based broth microdilution method; type: functional
[16] = tested on: Staphylococcus epidermidis; test: Antimicrobial activity against Staphylococcus epidermidis ATCC 12228 assessed as reduction in microbial growth measured after 20 hrs by CLSI based broth microdilution method; type: functional
[17] = tested on: Streptococcus pneumoniae; test: Antimicrobial activity against Streptococcus pneumoniae clinical isolate CUHK-X04 assessed as reduction in microbial growth measured after 20 hrs by CLSI based broth microdilution method; type: functional
[18] = tested on: Staphylococcus aureus; test: Antimicrobial activity against Staphylococcus aureus ATCC 25923 assessed as reduction in microbial growth measured after 20 hrs by CLSI based broth microdilution method; type: functional; how it was run: as §1
[19] = tested on: Enterococcus faecalis; test: Antimicrobial activity against Enterococcus faecalis ATCC 19433 assessed as reduction in microbial growth measured after 20 hrs by CLSI based broth microdilution method; type: functional; how it was run: as §1
[20] = Inhibition of Bacillus subtilis LgBiT-fused NusG/C-terminal SmBit fused […] CH protein-protein interaction using […] incubated for 20 mins by luminescence based analysis
How it was run: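 Split-nanoluciferase competition assay with His-tagged proteins expressed in E. coli BL21(DE3) and Ni-purified. C-SmBiT-β'CH (250 nM in PBS) was preincubated with compound for 10 min at 37 °C. N-LgBiT-NusG (250 nM in PBS) was then added and incubated 10 min at 37 °C. Nano-Glo substrate was added and luminescence read. IC50 determined. Triplicate with technical repeats.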

[21] = tested on: Bacillus subtilis; test: Antibacterial activity against Bacillus Subtilis assessed as bacterial transcription by measuring delocalization of GFP-tagged RpsB from cell poles towards midcell at 1 time MIC incubated for 30 mins by epifluorescence microscopy based analysis; type: functional, organism-based
How it was run: (§2)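 B. subtilis reporter strains expressing GFP fusions, grown overnight on selective LB agar at 37 °C, then overnight in LB with selective antibiotic and xylose, 37 °C, 180 rpm. Cells mounted on 1.2% agarose, imaged by epifluorescence with 100×/1.45 oil objective, FITC (525/50) filter.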

[22] = tested on: Bacillus subtilis; test: Antibacterial activity against Bacillus Subtilis assessed as bacterial transcription by measuring subcellular localization of MreB at 1 time MIC incubated for 30 mins by epifluorescence microscopy based analysis; type: functional, organism-based; how it was run: as §2
[23] = tested on: Bacillus subtilis; test: Antibacterial activity against Bacillus Subtilis assessed as bacterial transcription by measuring delocalization of GFP-tagged RpsB at 1 time MIC incubated for 30 mins by epifluorescence microscopy based analysis; type: functional, organism-based; how it was run: as §2

Molecule | MIC [1] | MIC [2] | MIC [3] | MIC [4] | MIC [5] | MIC [6] | MIC [7] | MIC [8] | MIC [9] | MIC [10] | MIC [11] | MIC [12] | MIC [13] | MIC [14] | MIC [15] | MIC [16] | MIC [17] | MIC [18] | MIC [19] | other results
Cc1onc(-c2ccccc2)c1C(=O)N[C@@H]1C(=O)N2[C@@H]1SC(C)(C)[C@@H]2C(=O)O [OXACILLIN] | 2 µg/mL | ≤ 0.062 µg/mL | 2 µg/mL | 1 µg/mL | – | – | – | – | – | – | – | – | – | – | – | – | – | – | – | –
OC(CNCCNc1ccccc1C(F)(F)F)COc1ccc(C(F)(F)F)cc1 (centres undefined) | 4 µg/mL | 16 µg/mL | 8 µg/mL | 16 µg/mL | 16 µg/mL | 16 µg/mL | > 256 µg/mL | 32 µg/mL | 16 µg/mL | 16 µg/mL | > 256 µg/mL | 4 µg/mL | 16 µg/mL | 16 µg/mL | 8 µg/mL | 16 µg/mL | 8 µg/mL | 8 µg/mL | 16 µg/mL | –
H-EGRVATSLREHIKLHN-OH | – | – | – | – | – | – | – | – | – | – | – | – | – | – | – | – | – | – | – | IC50 [20]: 195 µM
CN(C)[C@@H]1C(O)=C(C(N)=O)C(=O)[C@@]2(O)C(O)=C3C(=O)c4c(O)cccc4[C@@](C)(O)[C@H]3C[C@@H]12 | – | – | – | – | – | – | – | – | – | – | – | – | – | – | – | – | – | – | – | Activity [21]: Active
CN[C@H](CC(C)C)C(=O)N[C@H]1C(=O)N[C@@H](CC(N)=O)C(=O)N[C@H]2C(=O)N[C@H]3C(=O)N[C@H](C(=O)N[C@H](C(=O)O)c4cc(O)cc(O)c4-c4cc3ccc4O)[C@H](O)c3ccc(c(Cl)c3)Oc3cc2cc(c3O[C@@H]2O[C@H](CO)[C@@H](O)[C@H](O)[C@H]2O[C@H]2C[C@](C)(N)[C@H](O)[C@H](C)O2)Oc2ccc(cc2Cl)[C@H]1O [VANCOMYCIN] | 1 µg/mL | 0.5 µg/mL | 2 µg/mL | 1 µg/mL | – | – | – | – | – | – | – | – | – | – | – | – | – | – | – | –
O=C(N[C@H](CO)[C@H](O)c1ccc([N+](=O)[O-])cc1)C(Cl)Cl | – | – | – | – | – | – | – | – | – | – | – | – | – | – | – | – | – | – | – | Activity [21]: Active
CO[C@H]1/C=C/O[C@@]2(C)Oc3c(C)c(O)c4c(O)c(c(/C=N/N5CCN(C)CC5)c(O)c4c3C2=O)NC(=O)/C(C)=C\C=C\[C@H](C)[C@H](O)[C@@H](C)[C@@H](O)[C@@H](C)[C@H](OC(C)=O)[C@@H]1C | – | – | – | – | – | – | – | – | – | – | – | – | – | – | – | – | – | – | – | Activity [22]: Active; Activity [23]: Active
OC(CNCCOc1ccccc1C(F)(F)F)COc1ccc(C(F)(F)F)cc1 (centres undefined) | 8 µg/mL | 16 µg/mL | 8 µg/mL | 8 µg/mL | 8 µg/mL | 16 µg/mL | > 256 µg/mL | 32 µg/mL | 16 µg/mL | 16 µg/mL | > 256 µg/mL | 8 µg/mL | 16 µg/mL | 8 µg/mL | 16 µg/mL | 8 µg/mL | 8 µg/mL | 16 µg/mL | 16 µg/mL | –
OC(CNCCSc1ccccc1C(F)(F)F)CSc1ccc(C(F)(F)F)cc1 (centres undefined) | 4 µg/mL | 8 µg/mL | 4 µg/mL | 8 µg/mL | 4 µg/mL | 32 µg/mL | > 256 µg/mL | > 256 µg/mL | > 256 µg/mL | 8 µg/mL | > 256 µg/mL | 4 µg/mL | 8 µg/mL | 8 µg/mL | 8 µg/mL | 4 µg/mL | 8 µg/mL | 8 µg/mL | 8 µg/mL | –
OC(CNCCNc1nccc(C(F)(F)F)n1)COc1ccc(F)cc1 (centres undefined) | 128 µg/mL | – | – | – | – | > 256 µg/mL | > 256 µg/mL | > 256 µg/mL | > 256 µg/mL | 256 µg/mL | > 256 µg/mL | – | – | – | – | – | – | > 256 µg/mL | > 256 µg/mL | –
